Results published in ChEMBL document CHEMBL4406905, “The adduct formation between the thioguanine-polyamine ligands and DNA with the AP site under UVA irradiated and non-irradiated conditions” (Bioorg Med Chem, 2019).
Activity calls are given as the source filed them. The calls are words filed in the database; no cut-off is given here.

Columns and labels:
[1] = Binding affinity to A-F-C/T-A-G duplex DNA (unknown origin) assessed as change in melting temperature at 10 uM by UV-Vis spectrophotometric analysis (reference value: 33.6 +/- 0.2 degC)
[2] = Binding affinity to A-F-C/T-G-G duplex DNA (unknown origin) assessed as change in melting temperature at 10 uM by UV-Vis spectrophotometric analysis (reference value: 34.4 +/- 0.2 degC)
[3] = Binding affinity to A-F-C/T-T-G duplex DNA (unknown origin) assessed as change in melting temperature at 10 uM by UV-Vis spectrophotometric analysis (reference value: 33.0 +/- 0.4 degC)
[4] = Binding affinity to A-F-C/T-C-G duplex DNA (unknown origin) assessed as change in melting temperature at 10 uM by UV-Vis spectrophotometric analysis (reference value: 30.7 +/- 0.3 degC)
[5] = Binding affinity to C-F-A/G-C-T duplex DNA (unknown origin) assessed as change in melting temperature at 10 uM by UV-Vis spectrophotometric analysis (reference value: 32.0 +/- 0.4 degC)
[6] = Binding affinity to A-F-A/T-C-T duplex DNA (unknown origin) assessed as change in melting temperature at 10 uM by UV-Vis spectrophotometric analysis (reference value: 29.9 +/- 0.3 degC)
[7] = Binding affinity to A-T-C/T-A-G duplex DNA (unknown origin) assessed as change in melting temperature at 10 uM by UV-Vis spectrophotometric analysis (reference value: 52.0 +/- 0.1 degC)
[8] = Binding affinity to A-C-C/T-G-G duplex DNA (unknown origin) assessed as change in melting temperature at 10 uM by UV-Vis spectrophotometric analysis (reference value: 54.8 +/- 0.0 degC)
[9] = Binding affinity to A-A-C/T-T-G duplex DNA (unknown origin) assessed as change in melting temperature at 10 uM by UV-Vis spectrophotometric analysis (reference value: 52.1 +/- 0.1 degC)
[10] = Binding affinity to A-G-C/T-C-G duplex DNA (unknown origin) assessed as change in melting temperature at 10 uM by UV-Vis spectrophotometric analysis (reference value: 48.5 +/- 0.1 degC)
[11] = Binding affinity to C-G-A/G-C-T duplex DNA (unknown origin) assessed as change in melting temperature at 10 uM by UV-Vis spectrophotometric analysis (reference value: 55.2 +/- 0.1 degC)
[12] = Binding affinity to A-G-A/T-C-T duplex DNA (unknown origin) assessed as change in melting temperature at 10 uM by UV-Vis spectrophotometric analysis (reference value: 50.3 +/- 0.1 degC)
[13] = Photo-activated binding affinity to A-F-C/T-C-G duplex DNA (unknown origin) at 100 uM measured for 24 hrs by HPLC analysis
Summary of the method: (§1)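 Duplex at 10 µM (F = tetrahydrofuran AP analogue) with 100 µM ligand in 10 mM HEPES-NaOH pH 7.0, 5 mM DTT and 100 mM NaCl. Irradiated with UVA (4 W, 365 nm) at rt. Analysed by reversed-phase C18 HPLC at 50 °C with 254 nm detection, TEAA pH 7.0/MeCN gradient. Product peak identified by MALDI-TOF MS.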

[14] = Induction of DNA cleavage in 5'-FAM-DNA1(U)/DNA2(C) duplex DNA (unknown origin) assessed as formation of DNA8 at 10 uM by fluorescence based PAGE analysis
Summary of the method: (§2)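 DNA1(U)/DNA2(X) was annealed 5 min at 70 °C and treated with uracil-DNA glycosylase (0.2 unit/µl, pH 7.4, 37 °C, 15 min) to form the AP site. The 100 nM duplex was re-annealed in 10 mM HEPES-NaOH pH 7.0 with 100 mM NaCl, then incubated with 10 µM ligand at 37 °C for 5–300 min. Reactions were quenched with urea/EDTA loading buffer on ice. Products were run on 12% denaturing PAGE (8 M urea), imaged by 5'-FAM fluorescence, and band ratios (%) quantified.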

[15] = Induction of DNA cleavage in 5'-FAM-DNA1(U)/DNA2(A) duplex DNA (unknown origin) assessed as formation of DNA8 at 10 uM by fluorescence based PAGE analysis; summary of the method: as §2
[16] = Induction of DNA cleavage in 5'-FAM-DNA1(U)/DNA2(A) duplex DNA (unknown origin) assessed as change in formation of DNA4 at 10 uM by fluorescence based PAGE analysis; summary of the method: as §2
[17] = Induction of DNA cleavage in 5'-FAM-DNA1(U)/DNA2(C) duplex DNA (unknown origin) assessed as formation of beta elimination production DNA4 at 10 uM measured for 5 hrs by fluorescence based PAGE analysis; summary of the method: as §2
[18] = Induction of DNA cleavage in 5'-FAM-DNA1(U)/DNA2(C) duplex DNA (unknown origin) assessed as formation of delta elimination production DNA7 at 10 uM measured for 5 hrs by fluorescence based PAGE analysis; summary of the method: as §2
[19] = Induction of DNA cleavage in 5'-FAM-DNA1(U)/DNA2(C) duplex DNA (unknown origin) assessed as formation DNA8 at 10 uM measured for 5 hrs by fluorescence based PAGE analysis; summary of the method: as §2
[20] = Induction of DNA cleavage in 5'-FAM-DNA1(U)/DNA2(A) duplex DNA (unknown origin) assessed as formation of beta elimination production DNA4 at 10 uM measured for 5 hrs by fluorescence based PAGE analysis; summary of the method: as §2
[21] = Induction of DNA cleavage in 5'-FAM-DNA1(U)/DNA2(A) duplex DNA (unknown origin) assessed as formation of delta elimination production DNA7 at 10 uM measured for 5 hrs by fluorescence based PAGE analysis; summary of the method: as §2
[22] = Induction of DNA cleavage in 5'-FAM-DNA1(U)/DNA2(A) duplex DNA (unknown origin) assessed as formation DNA8 at 10 uM measured for 5 hrs by fluorescence based PAGE analysis; summary of the method: as §2
[23] = Photo-activated binding affinity to A-F-C/T-A-G duplex DNA (unknown origin) at 100 uM measured for 24 hrs by HPLC analysis; summary of the method: as §1
[24] = Photo-activated binding affinity to A-F-C/T-C-G duplex DNA (unknown origin) assessed as induction of photo reaction at 100 uM measured for 3 hrs by HPLC analysis; summary of the method: as §1
[25] = Photo-activated binding affinity to A-F-C/T-G-G duplex DNA (unknown origin) at 100 uM measured for 24 hrs by HPLC analysis; summary of the method: as §1
[26] = Photo-activated binding affinity to A-F-C/T-T-G duplex DNA (unknown origin) at 100 uM measured for 24 hrs by HPLC analysis; summary of the method: as §1
[27] = Photo-activated binding affinity to C-F-A/G-C-T duplex DNA (unknown origin) at 100 uM measured for 24 hrs by HPLC analysis; summary of the method: as §1
[28] = Photo-activated binding affinity to A-F-A/T-C-T duplex DNA (unknown origin) at 100 uM measured for 24 hrs by HPLC analysis; summary of the method: as §1
[29] = Induction of DNA cleavage in 5'-FAM-DNA1(U)/DNA2(C) duplex DNA (unknown origin) assessed as formation of beta elimination production DNA4 at 10 uM measured for 30 min by fluorescence based PAGE analysis; summary of the method: as §2
[30] = Induction of DNA cleavage in 5'-FAM-DNA1(U)/DNA2(C) duplex DNA (unknown origin) assessed as formation of delta elimination production DNA7 at 10 uM by fluorescence based PAGE analysis; summary of the method: as §2
[31] = Induction of DNA cleavage in 5'-FAM-DNA1(U)/DNA2(C) duplex DNA (unknown origin) assessed as increase in slower moving bands at 10 uM measured after 1 hr by fluorescence based PAGE analysis

NCCCNCCCNCCCCCn1cnc2c(=S)[nH]c(N)nc21
ΔTm [1]: 2.8 °C
ΔTm [2]: 3.8 °C
ΔTm [3]: 3.1 °C
ΔTm [4]: 4.2 °C
ΔTm [5]: 4.1 °C
ΔTm [6]: 3.3 °C
ΔTm [7]: 0.6 °C
ΔTm [8]: 1 °C
ΔTm [9]: 0.7 °C
ΔTm [10]: 0.6 °C
ΔTm [11]: 0.9 °C
ΔTm [12]: 0.6 °C
Activity [13]: Active
Activity [14]: Active
Activity [15]: Active
Activity [16]: Active
Activity [17]: Active
Activity [18]: Active
Activity [19]: Active
Activity [20]: Active
Activity [21]: Active
Activity [22]: Active

NCCCNCCCNCCCn1cnc2c(=S)[nH]c(N)nc21
Activity [23]: inactive
ΔTm [1]: 2.3 °C
ΔTm [2]: 1.6 °C
ΔTm [3]: 1.2 °C
ΔTm [4]: 5.4 °C
ΔTm [5]: 3.5 °C
ΔTm [6]: 1.8 °C
ΔTm [7]: 0.5 °C
ΔTm [8]: 0.5 °C
ΔTm [9]: 0.2 °C
ΔTm [10]: 0.7 °C
ΔTm [11]: 0.4 °C
ΔTm [12]: 0.7 °C
Activity [24]: Active
Activity [25]: inactive
Activity [26]: inactive
Activity [13]: Active
Activity [27]: inactive
Activity [28]: inactive
Activity [29]: Active
Activity [30]: Active
Activity [15]: Active
Activity [16]: Active
Activity [17]: Active
Activity [18]: Active
Activity [19]: Active
Activity [20]: Active
Activity [21]: Active
Activity [22]: Active
Activity [31]: Active

NCCCNCCCNCCCn1cnc2c(=O)[nH]c(N)nc21
Activity [31]: inactive
